Measured values taken from paper PMC6726451 (Science Advances, 2019).
pIC50, pKd: −log10 of the molar value. “And” between values parts separate entries of the source, which are not always exact repeats. Equal entries are not always repeated.

Legend:
TtClpP [1] = biological target: T1, TtClpP (Thermus thermophilus, UniProt Q5SKM8); assay: TAMRA-FP labeling of TtClpP active-site serines; assay type: biochemical; settings: TAMRA-FP 5 μM, TtClpP 1 mg/ml, bortezomib 100 μM
EcClpP = EcClpP (Escherichia coli, UniProt P0A6G7); assay: EcClpP peptidase activity, PKMamc degradation; assay type: biochemical
In short: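 Purified E. coli ClpP was mixed in 50 mM Hepes (pH 7.6) and 50 mM NaCl with the fluorogenic tripeptide PKMamc (100 μM working concentration) and test compound, or a matching DMSO volume. AMC release was read at 340-nm excitation and 462-nm emission at defined intervals. An apparent IC50 was derived from peptidase activity.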

TtClpP [2] = biological target: T1, TtClpP; assay: FITC-casein degradation by TtClpP; assay type: biochemical; settings: TtClpP 0.1 μM complex
In short: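 FITC-casein, passed over a G25 column to remove free fluorescein, was used at 0.15 μM with TtClpP14 (0.1 μM). Test compound was added at a range of concentrations. Fluorescence rise was monitored at 440-nm excitation, 509-nm emission and 495-nm cutoff. Initial degradation rates after temperature equilibration were plotted against compound concentration.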

TtClpP [3] = biological target: T1, TtClpP; assay: FtsZ degradation by TtClpP, SDS-gel electrophoresis; assay type: biochemical; settings: 200 μM and 2 mM bortezomib, 37°C, TtClpP 1 μM complex
In short: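 Purified intrinsically disordered E. coli FtsZ (20 μM) was incubated at 37°C with TtClpP14 (1 μM) and the stated test-compound concentrations. Aliquots were withdrawn at set time points and resolved on a 15% SDS gel to follow FtsZ loss.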

TtClpP with TtClpX = TtClpP with TtClpX (Thermus thermophilus, UniProt Q5SKM8); assay: TtClpP peptidase activity in the presence of TtClpX; assay type: biochemical
In short: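 N-terminally truncated TtClpX and TtClpP were expressed in E. coli BL21RIL and purified by NiNTA and SEC. Concentrations are given as hexamer and tetradecamer. TtClpP (0.1 μM complex) was mixed with TtClpX at varying ClpX6/ClpP14 molar ratios in 50 mM Hepes (pH 7.6) and 50 mM NaCl, without or with 10 μM test compound. PKMamc hydrolysis was read at 340/462 nm, at 60°C unless otherwise indicated. The ratio giving half-maximal activation was derived from activation plotted against molar ratio.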

TtClpP [4] = biological target: T1, TtClpP; assay: Isothermal titration calorimetry fitted to the MWC model; assay type: binding
In short: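 TtClpP (10 μM, cell) was titrated with test compound (1.4 mM, syringe) in 50 mM Hepes (pH 7.6) and 50 mM NaCl at 25°, 35° and 45°C. Solutions were degassed. Each run used 19 injections 150 s apart with stirring at 750 rpm, in replicates. Integrated heats were fitted by nonlinear least squares to an MWC model with 14 identical single-site subunits. The fit gave KR, KT, γ, enthalpies and active fraction N.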

TtClpP [5] = biological target: T1, TtClpP; assay: Dynamic light scattering, hydrodynamic radius of TtClpP; settings: 5 mM bortezomib; for hydrodynamic radius Rhyd of TtClpP: TtClpP 3 μM
In short: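 TtClpP (3 μM) was measured in 100 mM tris (pH 8.5), 100 mM NaCl and 5% glycerol, with no additive or with 5 mM bortezomib added, at 25° or 45°C. Each condition was run in triplicate, three times for each of two TtClpP samples. Hydrodynamic radius is the average of these replicates.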

TtClpP [6] = biological target: T1, TtClpP; assay: Solution-state methyl NMR of Ile-δ1-CH3-labeled TtClpP; assay type: binding; settings: 2 mM bortezomib, TtClpP 250 μM, 60°C
In short: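 Uniformly 2H,15N-labelled TtClpP carrying Ile-δ1-13CH3 labels, and its S97A mutant, were used. Protein was expressed in D2O and refolded from urea-solubilised inclusion bodies by NiNTA and SEC. Protein (250 μM) was mixed with 2 mM test compound or the DMSO equivalent in 100 mM tris (pH 8.5), 100 mM NaCl and 5% glycerol. 2D SOFAST-methyl-TROSY spectra were recorded at 700 MHz and 60°C, for 10–120 min per sample.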

S97A TtClpP = S97A TtClpP (Thermus thermophilus, UniProt Q5SKM8, S97A); assay type: binding; settings: 2 mM bortezomib, S97A TtClpP 250 μM, 60°C
TtClpP [7] = biological target: T1, TtClpP; assay: MAS solid-state NMR chemical shift perturbations; assay type: binding; settings: 10 mM bortezomib, sedimented TtClpP
MtbClpP1P2 complex [8] = biological target: T2, MtbClpP1P2 complex (Mycobacterium tuberculosis, UniProt P9WPC3+P9WPC5); assay: MtbClpP1P2 peptidase activity; assay type: biochemical
MtbClpXP1P2 complex = settings: in vivo cell screen; cited from earlier work
proteasome = settings: cited from earlier work
TtClpP [9] = biological target: T1, TtClpP; assay: TtClpP peptidase activity, PKMamc degradation; assay type: biochemical; settings: Fig. 1B
MtbClpP1P2 complex [10] = biological target: T2, MtbClpP1P2 complex; settings: cited from earlier work
[11] = 35°C, absolute error 0.3 kcal/mol
[12] = 45°C, absolute error 0.3 kcal/mol

Question: With `O=c1oc(Cl)c(Cl)c2ccccc12` [DCC, dichloroisocoumarin] as the compound, how does the “TAMRA-FP labeling of TtClpP” value (TtClpP [1]) read?
Answer: The value was “reduced the amount of TAMRA bound to ClpP”.

Question: With `CC(C)C[C@H](NC(=O)[C@H](Cc1ccccc1)NC(=O)c1cnccn1)B(O)O` [bortezomib] as the compound, how does the pIC50 (EcClpP) read?
Answer: The pIC50 was 5.80.

Question: And the “concentration dependence of FITC-casein degradation activation” value (TtClpP [2])?
Answer: The value was “linear and no reduction of the activation was observed up to 100 μM”.

Question: What about the “effect on FITC-casein degradation” value (TtClpP [2]; FITC-casein 0.15 μM) of the same compound?
Answer: The value was “a striking activation was observed”.

Question: And the “FtsZ degradation by TtClpP” value (TtClpP [3])?
Answer: Its value is “degradation of FtsZ was observed”.

Question: What about the “effect on TtClpP peptidase activity in the presence of ClpX” value (TtClpP with TtClpX; bortezomib 10 μM, PKM-amc 100 μM) of the same compound?
Answer: The value was “acted as an inhibitor”.

Question: And the “ClpX6/ClpP14 ratio at half-maximal peptidase activity” value (TtClpP with TtClpX; bortezomib-loaded TtClpP, bortezomib 10 μM)?
Answer: Its value is 2.4 ± 0.3 and 2.4.

Question: What about the “TtClpX6 concentration at half-maximal activation” value (TtClpP with TtClpX; in the presence of bortezomib, ratio 2.4) of the same compound?
Answer: Its value is 120 nM.

Question: And the “TAMRA-FP labeling of TtClpP” value (TtClpP [1])?
Answer: Its value is “failed to observe any increase of TAMRA-FP labeling”.

Question: What about the “KT, association constant for the tense state” value (“KT, association constant” for short) (TtClpP [4]; 25°C) of the same compound?
Answer: The value was “No apparent cooperativity”.

Question: And the “N, fraction of active or binding-competent protein” value (“N, fraction” for short) (TtClpP [4]; 25°C)?
Answer: The value was 0.97.

Question: And the “ΔHT, binding enthalpy of the T state” value (TtClpP [4]; 25°C)?
Answer: The value was “No apparent cooperativity”.

Question: What about the “ΔHγ, conformational enthalpy between R and T conformations” value (TtClpP [4]; 25°C) of the same compound?
Answer: The value was “No apparent cooperativity”.

Question: And the “γ, equilibrium constant between R and T conformations in the absence of the ligand” value (TtClpP [4]; 25°C)?
Answer: Its value is “No apparent cooperativity”.

Question: What about the “ΔHR, binding enthalpy of the R state” value (TtClpP [4]; 25°C, absolute error 0.3 kcal/mol) of the same compound?
Answer: Its value is -0.5 kcal/mol.

Question: What about the “N, fraction” value (TtClpP [4]; 35°C) of the same compound?
Answer: The value was 0.97.

Question: And the “ΔHR, binding enthalpy of the R state” value (TtClpP [4]; [11])?
Answer: Its value is -0.9 kcal/mol.

Question: What about the “ΔHT, binding enthalpy of the T state” value (TtClpP [4]; [11]) of the same compound?
Answer: Its value is -0.1 kcal/mol.

Question: What about the “ΔHγ, conformational enthalpy between R and T conformations” value (TtClpP [4]; [11]) of the same compound?
Answer: The value was -0.3 kcal/mol.

Question: What about the “KT, association constant” value (TtClpP [4]; 35°C, relative error 30%) of the same compound?
Answer: Its value is 28000 M⁻¹.

Question: What about the “γ, equilibrium constant between R and T conformations in the absence of the ligand” value (TtClpP [4]; 35°C, relative error 30%) of the same compound?
Answer: The value was 3.3.

Question: And the “N, fraction” value (TtClpP [4]; 45°C)?
Answer: Its value is 1.00.

Question: And the “ΔHR, binding enthalpy of the R state” value (TtClpP [4]; [12])?
Answer: The value was -1.5 kcal/mol.

Question: What about the “ΔHT, binding enthalpy of the T state” value (TtClpP [4]; [12]) of the same compound?
Answer: The value was -0.3 kcal/mol.

Question: And the “ΔHγ, conformational enthalpy between R and T conformations” value (TtClpP [4]; [12])?
Answer: The value was -0.2 kcal/mol.

Question: What about the “KR, association constant for the relaxed state” value (TtClpP [4]; 45°C, relative error 30%) of the same compound?
Answer: The value was 65000 M⁻¹.

Question: And the “KT, association constant” value (TtClpP [4]; 45°C, relative error 30%)?
Answer: The value was 25000 M⁻¹.

Question: And the pKd (TtClpP [4]; Kd,R = KR^−1, R state, higher affinity)?
Answer: Its pKd is 4.82.

Question: And the pKd (TtClpP [4]; Kd,T = KT^−1, T state, lower affinity)?
Answer: Its pKd is 4.40.

Question: What about the “free bortezomib concentration at the R↔T crossover point” value (TtClpP [4]; R and T equally populated, MWC model) of the same compound?
Answer: The value was “around 2 μM”.

Question: What about the “increase in Rhyd of TtClpP on addition of bortezomib” value (TtClpP [5]) of the same compound?
Answer: Its value is “approximately 8 Å”.

Question: What about the “hydrodynamic radius Rhyd of TtClpP” value (TtClpP [5]; 25°C) of the same compound?
Answer: The value was 6.673 ± 0.192 nm and 6.67 nm.

Question: And the “hydrodynamic radius Rhyd of TtClpP” value (TtClpP [5]; 45°C)?
Answer: Its value is 6.702 ± 0.176 nm.

Question: And the “binding to wild-type TtClpP by spectral changes” value (TtClpP [6])?
Answer: The value was “unambiguously confirms binding”.

Question: What about the “spectral changes of the S97A mutant” value (S97A TtClpP) of the same compound?
Answer: The value was “no spectral changes were observed”.

Question: And the “chemical shift perturbations on addition of bortezomib” value (TtClpP [7])?
Answer: The value was “bortezomib interacts with the active site”.

Question: And the “effect on MtbClpP1P2 peptidase activity” value (MtbClpP1P2 complex [8])?
Answer: Its value is “could also activate the peptidase activity of the MtbClpP1P2 complex”.

Question: And the “effect on GFPssrA degradation by the MtbClpXP1P2 complex” value (MtbClpXP1P2 complex)?
Answer: Its value is “inhibitor of GFPssrA degradation”.

Question: What about the “affinity for the chymotrypsin-like sites of the proteasome” value (proteasome) of the same compound?
Answer: Its value is “nanomolar affinity”.

Question: What about the “effect on the chymotrypsin site of the proteasome” value (proteasome) of the same compound?
Answer: Its value is “inhibits efficiently”.

Question: What about the “effect on the trypsin site of the proteasome” value (proteasome) of the same compound?
Answer: Its value is “paradoxical activation”.

Question: Which “TAMRA-FP labeling of TtClpP” value (TtClpP [1]) does the source give for `NC(N)=O` [urea] here?
Answer: Its value is “reduced the amount of TAMRA bound to ClpP”.

Question: Which “activation of TtClpP peptidase activity compared with bortezomib” value (TtClpP [9]) does the source give for Bz-LL here?
Answer: The value was “capable to activate TtClpP, albeit with lower efficiency”.

Question: And the “activation of MtbClpP1P2” value (MtbClpP1P2 complex [10])?
Answer: The value was “most potent of these activators in Mtb”.
